The subject of test [1] is Mus musculus. Briefly: Number of survivors on 60th day at dose 4 mg/kg/day in 7 mice implanted with P388 leukemia cell line for 1,8,15 acheduled days form Exp-1; 0/10. The test is classed as functional.
Test [2] concerns Mus musculus. Briefly: Number of survivors on 60th day at dose 7 mg/kg/day in 9 mice implanted with P388 leukemia cell line;0/9. Type of test: functional.
For test [3], the system named is Mus musculus. In words: Number of survivors on 30th day at dose 6 mg/kg/day in 10 mice implanted with P388 leukemia cell line; 0 /10. The test is classed as functional.
For test [4], the system named is Mus musculus. In words: Number of survivors on 60th day at dose 10 mg/kg/day in 10 mice implanted with P388 leukemia cell line; 0/10. The test is classed as functional.
For test [5], the system named is Mus musculus. Briefly: Number of survivors on 60th day at dose 8 mg/kg/day in 9 mice implanted with P388 leukemia cell line; 0/9. Type of test: functional.
Test [6] concerns Mus musculus. In words: Percent increase in life span at dose 20 mg/kg/day in 10 mice implanted with P388 leukemia cell line. The test is classed as functional. A digest of the protocol: (§1)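 Female DBA2 mice inoculated iv on day 0 with 10^4 P388 cells; single iv treatment on day 1 with drug as sulfate salt in physiological saline. Survival followed; %ILS from all deaths and survivors as (T/C × 100) − 100, maximal MST 30 days; survivors counted on days 30 and 60. Most experiments confirmed three times.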

The subject of test [7] is Mus musculus. Briefly: Number of survivors of DBA2 mice on 30th day after inoculation with L1210 leukemia cell line intravenously at a dose of 55 mg/kg/day; 0/10. The test is classed as functional. The note with it: route intravenous.
The subject of test [8] is Mus musculus. Briefly: Percent increase in life span at dose 70 mg/kg/day in 10 mice implanted with P388 leukemia cell line. The test is classed as functional. A digest of the protocol: as §1
For test [9], the system named is Mus musculus. In words: Number of survivors on 60th day at dose 55 mg/kg/day in 10 mice implanted with P388 leukemia cell line for 1st scheduled day; 6/10. The test is classed as functional.
Test [10] relates to Mus musculus. In words: Number of survivors of DBA2 mice on 60th day after inoculation with L1210 leukemia cell line intravenously at a dose of 60 mg/kg/day; 0/10. Particulars: route intravenous. The test is classed as functional.
Test [11] has as its system Mus musculus. In words: Percent increase in life span at dose 65 mg/kg/day in 7 mice implanted with P388 leukemia cell line for 1,8,15 schedule day in Exp-1. Type of test: functional.
The test system of test [12] is Mus musculus. In words: Number of survivors on 30th day at dose 60 mg/kg/day in 10 mice implanted with P388 leukemia cell line; 8/10. Type of test: functional.
The subject of test [13] is Mus musculus. Briefly: Percent increase in life span of DBA2 mice after inoculation with L1210 leukemia intravenously at a dose of 70 mg/kg per day. Particulars: route intravenous. Type of test: functional. A digest of the protocol:
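Female DBA2 mice inoculated iv on day 0 with 10^4 L1210 cells; drugs given iv as sulfate salts in physiological saline, mostly once on day 1. %ILS from all deaths and survivors as (T/C × 100) − 100; survivors scored on days 30 and 60.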

In test [14] the test system is Mus musculus. Briefly: Number of survivors on 60th day at dose 55 mg/kg/day in 10 mice implanted with P388 leukemia cell line; 1/10. The test is classed as functional.
In test [15] the test system is Mus musculus. In words: Number of survivors on 60th day at dose 60 mg/kg/day in 10 mice implanted with P388 leukemia cell line for 1st scheduled day; 0/9. Type of test: functional.
Test [16] concerns Mus musculus. Briefly: Percent increase in life span at dose 65 mg/kg/day in 10 mice implanted with P388 leukemia cell line. The test is classed as functional. A digest of the protocol: as §1
Test [17] has as its system Mus musculus. In words: Number of survivors on 30th day at dose 8 mg/kg/day in 10 mice implanted with P388 leukemia cell line; 0/10. The test is classed as functional.
Test [18] concerns Mus musculus. Briefly: Number of survivors of DBA2 mice on 30th day after inoculation with L1210 leukemia cell line intravenously at a dose of 2.5 mg/kg/day; 0/11. The test is classed as functional. The note with it: route intravenous.
In test [19] the test system is Mus musculus. In words: Percent increase in life span at dose 2.5 mg/kg/day in 10 mice implanted with P388 leukemia cell line. Type of test: functional.
The subject of test [20] is Mus musculus. Briefly: Percent increase in life span at dose 2 mg/kg/day in 7 mice implanted with P388 leukemia cell line for 1,8,15 scheduled days. The test is classed as functional.
The subject of test [21] is Mus musculus. In words: Percent increase in life span at dose 3 mg/kg/day in 10 mice implanted with P388 leukemia cell line; 0/10. Type of test: functional.
Test [22] relates to Mus musculus. In words: Number of survivors on 60th day at dose 2 mg/kg/day in 7 mice implanted with P388 leukemia cell line for 1,8,15 scheduled days; 0/11. Type of test: functional.
Test [23] deals with Mus musculus. Briefly: Percent increase in life span at dose 2.5 mg/kg/day in 7 mice implanted with P388 leukemia cell line for 1,8,15 scheduled days from Exp-2. Type of test: functional.
The test system of test [24] is Mus musculus. Briefly: Number of survivors of DBA2 mice on 60th day after inoculation with L1210 leukemia cell line intraperitoneally at a dose of 0.30 mg/kg/day; 0/10. The note with it: route intraperitoneal. Type of test: functional.
Test [25] concerns Mus musculus. Briefly: Percent increase in life span at dose 2.5 mg/kg/day in 7 mice implanted with P388 leukemia cell line for 1,8,15 scheduled days from Exp-1. Type of test: functional.
In test [26] the test system is Mus musculus. Briefly: Percent increase in life span of BDF1 mice after inoculation with P388 leukemia cells intraperitoneally at a dose of 0.30 mg/kg per day for 1-9 scheduled days. Particulars: P388, ip.
In test [27] the test system is Mus musculus. Briefly: Number of survivors on 60th day at dose 3 mg/kg/day in 10 mice implanted with P388 leukemia cell line; 0/9. The test is classed as functional.
Test [28] concerns Mus musculus. Briefly: Number of survivors on 60th day at dose 5 mg/kg/day in 9 mice implanted with P388 leukemia cell line; 0/10. Type of test: functional.
Test [29] relates to Mus musculus. In words: Number of survivors on 30th day at dose 7 mg/kg/day in 10 mice implanted with P388 leukemia cell line; 2/10. Type of test: functional.
Test [30] concerns Mus musculus. Briefly: Percent increase in life span at dose 6 mg/kg/day in 7 mice implanted with P388 leukemia cell line for 1,8,15 schedule days from Exp-2. The test is classed as functional.
Test [31] has as its system Mus musculus. In words: Number of survivors on 30th day at dose 8 mg/kg/day in 10 mice implanted with P388 leukemia cell line; 8/10. The test is classed as functional.
Test [32] relates to Mus musculus. In words: Number of survivors of DBA2 mice on 60th day after inoculation with L1210 leukemia cell line intravenously at a dose of 10 mg/kg/day; 0/10. The test is classed as functional. Particulars: route intravenous.
The subject of test [33] is Mus musculus. In words: Number of survivors of DBA2 mice on 60th day after inoculation with L1210 leukemia cell line intraperitoneally at a dose of 1 mg/kg/day; 0/10. Type of test: functional. Particulars: route intraperitoneal.
Test [34] relates to Mus musculus. Briefly: Number of survivors of DBA2 mice on 60th day after inoculation with L1210 leukemia cell line intravenously at a dose of 6.5 mg/kg/day; 0/10. Type of test: functional. The note with it: route intravenous.
The subject of test [35] is Mus musculus. In words: Number of survivors of DBA2 mice on 30th day after inoculation with L1210 leukemia cell line intravenously at a dose of 6.5 mg/kg/day; 0/10. The test is classed as functional. The note with it: route intravenous.
Test [36] deals with Mus musculus. In words: Percent increase in life span of DBA2 mice after inoculation with L1210 leukemia intravenously at a dose of 6.5 mg/kg per day. The note with it: route intravenous. Type of test: functional.
Test [37] concerns Mus musculus. In words: Percent increase in life span of BDF1 mice after inoculation with P388 leukemia cells intraperitoneally at a dose of 0.22 mg/kg per day for 1-9 scheduled days. The note with it: P388, ip.
For test [38], the system named is Mus musculus. In words: Number of survivors of DBA2 mice on 60th day after inoculation with L1210 leukemia cell line intravenously at a dose of 1 mg/kg/day; 0/10. Type of test: functional. Particulars: route intravenous.
The test system of test [39] is Mus musculus. Briefly: Percent increase in life span of DBA2 mice after inoculation with L1210 leukemia intravenously at a dose of 3.5 mg/kg per day. The test is classed as functional. Particulars: route intravenous.

For the compound `CC[C@]1(O)C[C@@H]2CN(CCc3c([nH]c4ccccc34)[C@@](C(=O)OC)(c3cc4c(cc3OC)N(C)[C@H]3[C@@](O)(C(=O)OC)[C@H](OC(C)=O)[C@]5(CC)C=CCN6CC[C@]43[C@@H]65)C2)C1` [VINBLASTINE], the Survivors with Mus musculus [1], in the test with Mus musculus [2], in the test on Mus musculus [3], in the test on Mus musculus [4] and with Mus musculus [5] was 0 throughout.

In the case of `CCOC(=O)[C@H](Cc1c[nH]c2ccccc12)NC(=O)[C@@]1(O)[C@H](O)[C@]2(CC)C=CCN3CC[C@@]4(c5cc([C@@]6(C(=O)OC)C[C@H]7C[N@](CCc8c6[nH]c6ccccc86)C[C@](O)(CC)C7)c(OC)cc5N(C)[C@@]14C)[C@@H]32`, the ILS at 20 mg/kg/day in the test on Mus musculus [6] worked out at 43.9%. In addition, the Survivors stood at 0 in the test with Mus musculus [7]; 6 with Mus musculus [9]; 0 in the test with Mus musculus [10]; 8 with Mus musculus [12]; 1 in the test on Mus musculus [14]; 0 in the test with Mus musculus [15]. The ILS at 70 mg/kg/day in the test with Mus musculus [8] was 160%; in the test with Mus musculus [13], 61.8%. Besides, the ILS at 65 mg/kg/day in the test with Mus musculus [11] was 88%; with Mus musculus [16], greater than 173%.

On to `CC[C@]1(O)C[C@@H]2CN(CCc3c([nH]c4ccccc34)[C@@](C(=O)OC)(c3cc4c(cc3OC)N(C)[C@H]3[C@@](O)(C(N)=O)[C@H](O)[C@]5(CC)C=CCN6CC[C@]43[C@@H]65)C2)C1` [VINDESINE], for which the Survivors in the test with Mus musculus [17], in the test on Mus musculus [18], in the test with Mus musculus [22], in the test on Mus musculus [24] and in the test on Mus musculus [27] was 0 in each case. The ILS at 2.5 mg/kg/day with Mus musculus [19] was determined as 19%; in the test on Mus musculus [23], 13%; in the test with Mus musculus [25] it was 31%. Also, in the test on Mus musculus [20], the ILS at 2 mg/kg/day was 31%. For the same compound, in the test on Mus musculus [21], the ILS at 3 mg/kg/day came out at 49.2%. Also, the ILS at 0.3 mg/kg/day in the test with Mus musculus [26] is 95%.

As for `CCOC(=O)[C@@H](NC(=O)[C@@]1(O)[C@H](O)[C@]2(CC)C=CCN3CC[C@@]4(c5cc([C@@]6(C(=O)OC)C[C@H]7C[N@](CCc8c6[nH]c6ccccc86)C[C@](O)(CC)C7)c(OC)cc5N(C)[C@@]14C)[C@@H]32)[C@@H](C)CC`, the Survivors with Mus musculus [28] is 0; in the test on Mus musculus [29], 2; with Mus musculus [31], 8; with Mus musculus [32], 0. For the same compound, the ILS at 6 mg/kg/day in the test with Mus musculus [30] amounted to 200%.

Take `CC[C@]1(O)C[C@H]2CN(CCc3c([nH]c4ccccc34)[C@@](C(=O)OC)(c3cc4c(cc3OC)N(C=O)[C@H]3[C@@](O)(C(=O)OC)[C@H](OC(C)=O)[C@]5(CC)C=CCN6CC[C@]43[C@@H]65)C2)C1` [VINCRISTINE]: the Survivors with Mus musculus [33], with Mus musculus [34], with Mus musculus [35] and in the test with Mus musculus [38] was 0 each time. In addition, in the test on Mus musculus [36], the ILS at 6.5 mg/kg/day was -37%. Further, the ILS at 0.22 mg/kg/day in the test on Mus musculus [37] was determined as 146%. Besides, the ILS at 3.5 mg/kg/day in the test on Mus musculus [39] was found to be 14.7%.
